In the RNAGym collection of RNA variant scans (doi:10.1126/science.aae0568) one finds yeast fitness data, which are given here for 38 variants.

Sequences and labels used below:
B1: tRNA (parent)
chain: GUUCCGUUGGCGUAAUGGUAACGCGUCUCCCUCCUAAGGAGAAGACUGCGGGUUCGAGUCCCGUACGGAACG

This sample holds only a part of the variants without activity.

This data set covers variants of B1. Kind of data set: yeast fitness relative to wild type (ratio to wild type); higher = fitter; tRNA-Arg(CCU), competitive growth, 37 C, YPD. In short, it runs like this:
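Variants of the tRNA-Arg(CCU) gene, chemically synthesised with a 3% per-site mutation rate at 69 sites, were placed at the native genomic locus in Saccharomyces cerevisiae. The pooled strains were competed in YPD at 37°C for 24 hours in six parallel replicates. Gene amplicons from the start population and from each end population were read by 100-nucleotide paired-end sequencing. Darwinian fitness relative to wild type came from changes in genotype frequencies; genotypes needed ≥ 100 starting reads, and estimates < 0.5 were set to 0.5.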
GUGCCGUUGGCGUAAUGGUAACGUGUGUCACUCCUAAGGAGAAGACUGCGGGUUCGAGUCCCGUUCGGUACG [U3G C24U C27G C30A A65U A69U]: the yeast fitness is not above 0.5.
The figure for GUGCUGUUGGCGUAAUGGUAACGCGUCUCCCUCCUAAGGAGAAGACUGCGGGUUCGAGUCCCGUACGGAGCG [U3G C5U A70G] is not above 0.5.
Consider GUGCUGUUGGCGUAAUGGUAACGCGUCUCCCUCCUAAGGAGAAGACUGCGAGUUCGAGUCCCGUACGGAACG [U3G C5U G51A], for which the yeast fitness is not above 0.5.
For GUGCUGUUGGCGUAAUGGUAACGCGACUCCCUCCUAAGGAGAAGCCUGCGGGUUCGAGCCCCGUACGGAACG [U3G C5U U26A A45C U59C] the value was not above 0.5; for GUGCCGUUGGCGUAAUGGUAACGUGUCCCCCUCCUAAGGAGAAGACUGCGGGUUCGAGUCCCGUACGGAACG [U3G C24U U28C], 0.599.
The figure for GUGCCGUUGGGGUAAUGGUAACGCGUCUCCCUCUUAAGGAGAAGACUGCGGGUUUGAGUCCCGUACGGAACG [U3G C11G C34U C55U] is not above 0.5; for GUGCUGUUGGCGUAAUGGUAACGCGACUCCCUCCUAAAGAGAAGACUGCGGGUUCGAGUCCUGUACGGAUCG [U3G C5U U26A G38A C62U A70U] it is not above 0.5.
The figure for GUGCCGUUGGUGUAAUGGCUACGCGUCUCCCUCCUAAGGAGCAGACUGCGGGUUCGAGUCCCGUCCGGAACG [U3G C11U U19C A20U A42C A65C] is not above 0.5.
Take GUGCUGUUGGCGUAAUGGUAACGCGACUCCCUCCUAAGGAGAAGACUGCGGGUUCGAGUCCCGUACGGAACG [U3G C5U U26A]: the yeast fitness was not above 0.5.
With GUGCCGUUGGUGUAAUGGUAACGCGUCUCCCUCCUAAGGAGAAGACACCGGGUUCGAGUCCCGUACGGAACG [U3G C11U U47A G48C], the yeast fitness was determined as 0.675.
Turning to GUGCCGUUGGGGUAAUGGUAACGCGUCUCCCUCCUAAGGAGAAGACUGCGGGUUCGAGUCCCGUACGGAACG [U3G C11G], the yeast fitness was determined as 0.556.
For GUGCCGUUGGUGUAAUGGUAACGCGUCUCCCUCCUAAGGAGAAGACUGCGGGUUCGAGUCCCGUACGGAACG [U3G C11U] the value was 0.748; for GUGCCGUUGGUGUAAUGGUAACGCGUCUCCCUCCUAAGGAGAAGACUGCGGGUUCGAGUCCCGCACGGAACG [U3G C11U U64C], not above 0.5; for GUGCCGUUGGCGUAAUGGUAACGCGUGUCCCUCCUAAGGAGAAGACUGCCGGUUCGAGUCCCGUACGGAACG [U3G C27G G50C], not above 0.5.
For GUGCCGUUGGUGUAAUGGUAACGCGUCUCCCUCCAAAAGAGAAGACUGCGGGUUCGAGUCCCGUAUGGAACG [U3G C11U U35A G38A C66U] the value was not above 0.5; for GUGCCGUUGGCGUAAUGGUAAAGUGUCUCCCUCCGAAGGAGAAGUCUGCGGGUUCGAGUCCCGUUCGGAUCG [U3G C22A C24U U35G A45U A65U A70U], not above 0.5; for GUGCCGUUGGCGUAAUGGUAACGCGUCUACCUCCUAAGGAGAAGACUGCGGGUUCGAGUCCCGUACGGAACG [U3G C29A], 0.533.
As for GUGCCGUUGGUGUAAUGGUAACGCGUCUCCCUCCUAAGGAGAAGACUGCGGGUUCGAGUCCCGUACGAAACG [U3G C11U G68A], the yeast fitness is not above 0.5.
For GUGCCGUUGGUGUAAUGGUAUCGCGUCUCCCUCCUAAGGAGAACACUGCGGGUUCGUGUCCCGUACGGAACG [U3G C11U A21U G44C A57U] the value was not above 0.5; for GUGCCGUUGGCGUAAUGGUAACGCGUAUCCCUCCUAAGGAGAAGACUGCGGGUUCGAGUCCCGUACGGAACG [U3G C27A], 0.633.
For GUGCCGUUGGCGUAAUGGUAACGUGUCUCCUUCCUAAGGAGAAGACUGCGGGUUCGAGUCCCGUACGGAACG [U3G C24U C31U] the value was 0.793; for GUGCCGUUGGCGUAAUGGUAAUGCGUCUCCCUCCUAAGGAGAAGACUGCGGGUUCGGGUACCGUACGGAACG [U3G C22U A57G C60A], not above 0.5; for GUGCUGUUGGCGUAAUGGUAACGCGUCUCCCUCCUAAGGAGAAGACUGCGGGUUCGAGUCCCGUUCGGAACG [U3G C5U A65U], 0.651.
As to GUGCCGUUGGCGUAAUGGUAACGCGUCUGCCUCCUAAGGAGAAGGCUGCGGGUUCGAGUCCCGUACGGAACG [U3G C29G A45G], the yeast fitness was 0.594.
The figure for GUGCUGUUGACGUAAUGCUAACGUGUCUCCCUCCUAAGGAGAAGCCUGCGGGUUCGAGUCCCGUACGGAACG [U3G C5U G10A G18C C24U A45C] is 0.553; for GUGCUGUUGACGUAAUGGUAACGCGUCUCCUUCCUAAGGACACGACUGCGGGUUCGAGUCCCGUACGGAACG [U3G C5U G10A C31U G41C A43C] it is not above 0.5; for GUGCCGUUGGGGUAAUGGUAACGCGUCUCCCUCCUAAGGAGAAGACUGCGGGUUCGAGUCCCGUUUGGAACG [U3G C11G A65U C66U] it is not above 0.5.
For GUGCCGUUGGCGUAAUGGUAACGUGUCUCCCUCCUAAGGAGAAGACUGCGGGUUCGAAACCCGUUCGGAACG [U3G C24U G58A U59A A65U] the value was 0.514; for GUGCCGUUGGUGUAAUGGCUACGCGUCUCCCUCCUAAGGAGCAGACUGCGGGUUCGAGUCCCGUCCGGUACG [U3G C11U U19C A20U A42C A65C A69U], 0.537.
Turning to GUGCCGUUGGCGUAAUGGUAACGUGUCUCCUUCCUAAGGAGAAGACUGCGGGUUCGAGUCCCGUACGGUACG [U3G C24U C31U A69U], the yeast fitness amounted to 0.839.
For GUGCUGUUGGCGUAAUGGUAACGCGUCUCCCUCCUAAGCAGAAGACAGCGGGUUCGAGUCCCGUACGGAACG [U3G C5U G39C U47A] the value was 0.538.
For GUGCCGUUGGUGUAAUGGUAACGCGUCUCCCUCCUAAGGAGAAGAUUGCGGGUUCGAGUCGCGUACGGAACG [U3G C11U C46U C61G] the value was not above 0.5; for GUGCUGUUGGCGUAAUGGUAACGCGUCUCUCUCCUAAGGUGAAGACUGUGGGUUCGAGUCCCGUACGGAACG [U3G C5U C30U A40U C49U], not above 0.5.
For GUGCCGUUGGCGUAAUGGUAACGAGUCUCCCUCCUAAGGAGAAGACUGCGGGUUCGAAUCCCGUACGGAACG [U3G C24A G58A] the value was not above 0.5.
Take GUGCCGUUGGUGUAAUGGCUACGCGUCUCCCUCCUAAGGAGCAGACUGUGGGUUCCAGUCCCGUACGGAACG [U3G C11U U19C A20U A42C C49U G56C]: the yeast fitness was not above 0.5.
For GUGCCGUUGGCGUAAUGGUAAAGCCUCUCCCUUCUAAGGAGAAGACUGCGGGUUCGAGUCCCGUACGGAACG [U3G C22A G25C C33U] the value was 0.606; for GUGCCGUUGGUGUAAUAGCUACGCGUCUCCCUCCUAAGGAGCAGACUGCGGGUUCGAGUCCCGUCCGGUACG [U3G C11U G17A U19C A20U A42C A65C A69U], not above 0.5.
For GUGCUGUUGACGUAAUGGUAACGCGUCUCCCUCCUAAGGAGAAGACUGCGGGUUUGAGUCCCGUACGGAACG [U3G C5U G10A C55U] the value was not above 0.5.
